The logD is the decadic logarithm of the distribution of all forms, ionised or not, between an organic phase and buffer at a given pH. The term Ki denotes a dissociation constant, usually derived from enzyme kinetics or from competition with a known ligand. The IC50 is the point on the concentration scale where inhibition reaches its midpoint. A lower IC50 goes with higher potency.

Data set [1] is described as follows: Lipophilicity, log D of compound at pH 7.4 incubated for 20 hrs by HPLC analysis. As to conditions: buffer. In kind it is physicochemical.
Data set [2] concerns the target T1, P2Y purinoceptor 14 (Homo sapiens, UniProt Q15391).
T1 sequence (Q15391 whole entry): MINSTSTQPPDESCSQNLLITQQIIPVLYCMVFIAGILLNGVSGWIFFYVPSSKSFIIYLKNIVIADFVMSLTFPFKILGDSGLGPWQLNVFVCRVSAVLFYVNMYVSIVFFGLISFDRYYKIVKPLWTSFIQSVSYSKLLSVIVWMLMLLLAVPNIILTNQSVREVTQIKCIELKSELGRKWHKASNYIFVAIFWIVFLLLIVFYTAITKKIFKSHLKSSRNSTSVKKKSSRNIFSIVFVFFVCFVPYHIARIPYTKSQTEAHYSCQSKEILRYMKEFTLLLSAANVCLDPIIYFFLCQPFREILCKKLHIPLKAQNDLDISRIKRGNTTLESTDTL
Briefly: Displacement of fluorescent tracer 4-(4-(1-(4-(1-(6-(3-carboxylato-4-(3-iminio-3H-xanthen-9-yl)benzamido)hexyl)-4,5-dihydro-1H-pyrrol-3-yl)butyl)piperidin-1-ium-4-yl)phenyl)-7-(4-(trifluoromethyl)phenyl)-2-naphthoate from human P2Y14R stably expressed in CHO cells assessed as inhibition constant by flow cytometry. In kind it is cell-based. Summed up:
(§1)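 Whole-cell competitive binding: CHO cells expressing hP2Y14R (or HEK-293 cells expressing mP2Y14R) incubated with AlexaFluor488-labelled antagonist tracer at 20 nM.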
On the technique in general: Flow cytometry measures light scatter and fluorescence of single cells or particles in a stream.

Data set [3] deals with T1, P2Y purinoceptor 14. In words: Displacement of fluorescent tracer 4-(4-(1-(4-(1-(6-(3-carboxylato-4-(3-iminio-3H-xanthen-9-yl)benzamido)hexyl)-4,5-dihydro-1H-pyrrol-3-yl)butyl)piperidin-1-ium-4-yl)phenyl)-7-(4-(trifluoromethyl)phenyl)-2-naphthoate from human P2Y14R stably expressed in CHO cells by flow cytometry. In kind it is cell-based. The method, boiled down: as §1

In data set [4] the target is T2, P2Y purinoceptor 14 (Mus musculus, UniProt Q9ESG6).
T2 sequence (Q9ESG6 whole entry): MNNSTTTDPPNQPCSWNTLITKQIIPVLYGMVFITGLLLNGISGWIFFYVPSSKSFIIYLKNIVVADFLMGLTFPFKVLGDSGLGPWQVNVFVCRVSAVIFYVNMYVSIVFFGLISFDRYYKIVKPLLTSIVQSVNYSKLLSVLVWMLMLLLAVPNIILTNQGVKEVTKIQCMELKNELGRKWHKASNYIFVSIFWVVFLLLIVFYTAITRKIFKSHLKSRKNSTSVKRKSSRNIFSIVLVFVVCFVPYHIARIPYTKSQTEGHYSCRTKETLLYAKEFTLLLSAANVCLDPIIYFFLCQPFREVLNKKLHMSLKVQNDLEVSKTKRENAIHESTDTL
In words: Displacement of fluorescent tracer 4-(4-(1-(4-(1-(6-(3-carboxylato-4-(3-iminio-3H-xanthen-9-yl)benzamido)hexyl)-4,5-dihydro-1H-pyrrol-3-yl)butyl)piperidin-1-ium-4-yl)phenyl)-7-(4-(trifluoromethyl)phenyl)-2-naphthoate from mouse P2Y14R stably expressed in human HEK293 cells by flow cytometry. It counts as cell-based. The method, boiled down:
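Whole-cell competitive binding: CHO cells expressing hP2Y14R (or HEK-293 cells expressing mP2Y14R) incubated with AlexaFluor488-labelled antagonist tracer at 20 nM. […] Ki derived by dividing IC50 by 1.72.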

The nature of data set [5]: Selectivity ratio, ratio of IC50 for displacement of fluorescent tracer 4-(4-(1-(4-(1-(6-(3-carboxylato-4-(3-iminio-3H-xanthen-9-yl)benzamido)hexyl)-4,5-dihydro-1H-pyrrol-3-yl)butyl)piperidin-1-ium-4-yl)phenyl)-7-(4-(trifluoromethyl)phenyl)-2-naphthoate from mouse P2Y14R stably expressed in human HEK293 cells to IC50 for displacement of fluorescent tracer 4-(4-(1-(4-(1-(6-(3-carboxylato-4-(3-iminio-3H-xanthen-9-yl)benzamido)hexyl)-4,5-dihydro-1H-pyrrol-3-yl)butyl)piperidin-1-ium-4-yl)phenyl)-7-(4-(trifluoromethyl)phenyl)-2-naphthoate from human P2Y14R stably expressed in CHO cells. It counts as cell-based.

Data set [6] concerns Mus musculus. In words: Anti-asthmatic activity against OVA/Aspergillus-sensitized protease-mediated C57BL/6J mouse model allergic asthma assessed as reduction in neutrophils in BAL fluid at 10 mg/kg,ip followed by 0.5 hrs OVA challenge and measured after 48 hrs. It counts as functional, organism-based. Conditions: time 48.5 hrs.
Data set [7] has as its system Mus musculus. Briefly: Anti-asthmatic activity against OVA/Aspergillus-sensitized protease-mediated C57BL/6J mouse model allergic asthma assessed as reduction in airway eosinophilia in BAL fluid at 10 mg/kg,ip followed by 0.5 hrs OVA challenge and measured after 48 hrs. It counts as functional, organism-based. Conditions: time 48.5 hrs.
Data set [8] deals with Mus musculus. In words: Anti-asthmatic activity against OVA/Aspergillus-sensitized protease-mediated C57BL/6J mouse model allergic asthma assessed as reduction in macrophages in BAL fluid at 10 mg/kg,ip followed by 0.5 hrs OVA challenge and measured after 48 hrs. It counts as functional, organism-based. As to conditions: time 48.5 hrs.
The test system of data set [9] is Mus musculus. Briefly: Anti-asthmatic activity against OVA/Aspergillus-sensitized protease-mediated C57BL/6J mouse model allergic asthma assessed as reduction in lymphocytes in BAL fluid at 10 mg/kg,ip followed by 0.5 hrs OVA challenge and measured after 48 hrs. As to conditions: time 48.5 hrs. It counts as functional, organism-based.
The subject of data set [10] is Mus musculus. In words: Antiallodynic activity in CCI surgery neuropathic pain Hsd:ICR mouse model assessed as reversal of mechano-allodynia by measuring paw withdrawal threshold at 10 micromol/kg,po and measured upto 6 hrs by von frey test. It counts as functional, organism-based. As to conditions: dose 10.0 µmol/kg. The method, boiled down: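 CCI neuropathic pain in adult male CD-1 mice. Single oral gavage dose of 10 μmol/kg on day 7 post-surgery. Vehicle 5% DMSO + 10% (Kolliphor HS 15:DMSO 5:95) in 0.5% methylcellulose, 0.2 mL. Von Frey paw withdrawal threshold on both hindpaws. Mean ± SD; two-way ANOVA with Dunnett's test.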

In data set [11] the test system is Mus musculus. In words: Antiallodynic activity in CCI surgery neuropathic pain Hsd:ICR mouse model assessed as reversal of mechano-allodynia by measuring paw withdrawal threshold at 10 micromol/kg,ip and measured upto 5 days by von frey test. It counts as functional, organism-based. Conditions: dose 10.0 µmol/kg, time <= 5.0 day. Summed up: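 CCI neuropathic pain in adult male Hsd:ICR (CD-1) mice (20–30 g). Single i.p. injection on day 7 after sciatic nerve constriction, at peak pain. Vehicle 10% (Kolliphor HS 15:DMSO 5:95) in saline, 0.2 mL. Paw withdrawal threshold by von Frey filaments on ipsilateral and contralateral hindpaws. Mean ± SD; two-way ANOVA with Dunnett's test versus day 0 and day 7.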

Molecules are shown by their SMILES. Active and inactive are the calls of the source.

With `O=C(O)c1cc(-c2ccc(C3(O)CC4(CNC4)C3)cc2)c2ccc(-c3ccc(C(F)(F)F)cc3)cc2c1`, the logD at 20 h in data set [1] came to 0.81. The Ki in [2] came to 12.1 nM.

Take `CC(C)(C)OC(=O)NCCCCCCn1cc(CCCCN2CCC(c3ccc(-c4cc(C(=O)O)cc5cc(-c6ccc(C(F)(F)F)cc6)ccc45)cc3)CC2)nn1`: in data set [3], the concentration for half-maximal inhibition (IC50) is 424 nM. In [2], the Ki turned out to be 247 nM.

`O=C(O)c1cc(-c2ccc(/C3=C/CCNCCC3)cc2)c2ccc(-c3ccc(C(F)(F)F)cc3)cc2c1` returned an IC50 in data set [3] of 58.4 nM. Also, the logD at 20 h in [1] is 2.9. Moreover, in [2], the Ki stood at 34 nM.

On to `O=C(O)c1cc(-c2ccc(C3CCCNCCC3)cc2)c2ccc(-c3ccc(C(F)(F)F)cc3)cc2c1`, for which the IC50 in data set [4] came out at 11.6 nM; in data set [3], 18.5 nM. In data set [1], this molecule registered a logD at 20 h of 2.5. The inhibition constant (Ki) in data set [2] came out at 10.8 nM. Further, in data set [5], the Ratio IC50 stood at 0.627.

`CCOC(=O)N1C[C@H]2C[C@@H](C1)[C@@]2(O)c1ccc(-c2cc(C(=O)OCC(=O)N(C)C)cc3cc(-c4ccc(C(F)(F)F)cc4)ccc23)cc1`: the result in [6], in [7], in [8] and in data set [9] was inactive. In addition, the outcome in [10] and in [11] was Active.

Take `O=C(O)c1cc(-c2ccc(C3CCNC3)cc2)c2ccc(-c3ccc(C(F)(F)F)cc3)cc2c1` (racemic): the logD at 20 h in data set [1] amounted to 1.6.

In data set [3], `CCOC(=O)N1C[C@H]2C[C@@H](C1)[C@@]2(O)c1ccc(-c2cc(C(=O)O)cc3cc(-c4ccc(C(F)(F)F)cc4)ccc23)cc1` gave an IC50 of 81.6 nM. In data set [2], the Ki was found to be 47.4 nM.

Consider `O=C(O)c1cc(-c2ccc(C3(O)CCCNCCC3)cc2)c2ccc(-c3ccc(C(F)(F)F)cc3)cc2c1`, for which, in [2], the Ki was 1030 nM.

In turn, `O=C(O)c1cc(-c2ccc(C3C[C@H]4CNC[C@@H]4C3)cc2)c2ccc(-c3ccc(C(F)(F)F)cc3)cc2c1` (racemic) had a logD at 20 h in data set [1] of 2.4. The Ki in data set [2] came out at 18.6 nM.

`NCCCCCCn1cc(CCCCN2CCC(c3ccc(-c4cc(C(=O)O)cc5cc(-c6ccc(C(F)(F)F)cc6)ccc45)cc3)CC2)nn1`: the IC50 in data set [3] amounted to 116 nM. Besides, the Ki in [2] was found to be 67.4 nM.

In turn, `O=C(O)c1cc(-c2ccc(C3=C[C@H]4CNC[C@@H]4C3)cc2)c2ccc(-c3ccc(C(F)(F)F)cc3)cc2c1` (racemic) returned an IC50 in data set [4] of 5.57 nM. The logD at 20 h in data set [1] came to 2.2. Further, the Ki in data set [2] was determined as 9.65 nM. Moreover, the Ratio IC50 in [5] came out at 0.336.

`O=C(O)c1cc(-c2ccc(C3CNC3)cc2)c2ccc(-c3ccc(C(F)(F)F)cc3)cc2c1` yielded a logD at 20 h in data set [1] of 1.4. Besides, in data set [2], the Ki was found to be 38.3 nM.

As for `CCOC(=O)N1C[C@H]2C[C@@H]1C[C@@H]2c1ccc(-c2cc(C(=O)OCC(=O)N(C)C)cc3cc(-c4ccc(C(F)(F)F)cc4)ccc23)cc1`, the result in data set [10] and in [11] was Active.

Regarding `CN(C)C(=O)COC(=O)c1cc(-c2ccc([C@]3(O)[C@@H]4CNC[C@H]3C4)cc2)c2ccc(-c3ccc(C(F)(F)F)cc3)cc2c1`, in data set [3], the IC50 was determined as 4810 nM. Moreover, in data set [2], the Ki was determined as 2800 nM.

`COC1(c2ccc(-c3cc(C(=O)O)cc4cc(-c5ccc(C(F)(F)F)cc5)ccc34)cc2)CC2(CNC2)C1` came in with an IC50 in data set [3] of 46.5 nM. Moreover, the logD at 20 h in [1] stood at 1.8. Also, the Ki in [2] turned out to be 27 nM.

`O=C(O)c1cc(-c2ccc(C3CC4(CNC4)C3)cc2)c2ccc(-c3ccc(C(F)(F)F)cc3)cc2c1` registered a logD at 20 h in [1] of 1.9. The Ki in data set [2] is 27.1 nM.

In data set [3], `O=C(O)c1cc(-c2ccc([C@@H]3[C@@H]4CNC[C@H]3C4)cc2)c2ccc(-c3ccc(C(F)(F)F)cc3)cc2c1` gave an IC50 of 524 nM. For the same molecule, the logD at 20 h in data set [1] was 2.8. The inhibitory constant (Ki) in data set [2] worked out at 305 nM.
